Measurements reported in ChEMBL document CHEMBL4364267, “Hydrogen sulfide donating ent-kaurane and spirolactone-type 6,7-seco-ent-kaurane derivatives: Design, synthesis and antiproliferative properties” (Eur J Med Chem, 2019).
pIC50: −log10 of the molar value. Active and inactive are the calls of the source. The rule behind the calls is not given here.

Tests used:
Bel-7402 [1] = assay: Antiproliferative activity against human Bel7402 cells assessed as reduction in cell viability after 72 hrs by MTT assay; type: functional, cell-based; details: Bel-7402, 72 h
Method in brief: (§1)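 MTT assay over 72 h, compounds at 64, 16, 4, 1, 0.25, 0.0625 and 0.015625 μM. MTT solution (5 mg/mL) and DMSO added afterwards, 10 min at room temperature, absorbance read at 490 nm. IC50 calculated as the mean ± SD of three independent experiments.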

SGC-7901 = assay: Antiproliferative activity against human SGC7901 cells assessed as reduction in cell viability after 72 hrs by MTT assay; type: functional, cell-based; details: SGC-7901, 72 h; method in brief: as §1
A549 = assay: Antiproliferative activity against human A549 cells assessed as reduction in cell viability after 72 hrs by MTT assay; type: functional, cell-based; details: A549, 72 h; method in brief: as §1
L02 = assay: Cytotoxicity against human L02 cells assessed as reduction in cell viability after 72 hrs by MTT assay; type: cell-based; details: L02, 72 h; method in brief: as §1
Bel-7402 [2] = assay: Cell cycle arrest in human Bel7402 cells assessed as accumulation of cells at G1 phase at 0.45 uM after 48 hrs by propidium iodide/RNase staining based flow cytometric analysis (reference value: 30.95%); type: functional
Bel-7402 [3] = assay: Cell cycle arrest in human Bel7402 cells assessed as accumulation of cells at G2 phase at 0.45 uM after 48 hrs by propidium iodide/RNase staining based flow cytometric analysis (reference value: 29.97%); type: functional
Bel-7402 [4] = assay: Cell cycle arrest in human Bel7402 cells assessed as accumulation of cells at G1 phase at 0.90 uM after 48 hrs by propidium iodide/RNase staining based flow cytometric analysis (reference value: 30.95%); type: functional
Bel-7402 [5] = assay: Cell cycle arrest in human Bel7402 cells assessed as accumulation of cells at G1 phase at 1.80 uM after 48 hrs by propidium iodide/RNase staining based flow cytometric analysis (reference value: 30.95%); type: functional
Bel-7402 [6] = assay: Cell cycle arrest in human Bel7402 cells assessed as accumulation of cells at S phase at 1.80 uM after 48 hrs by propidium iodide/RNase staining based flow cytometric analysis (reference value: 39.09%); type: functional
Bel-7402 [7] = assay: Cell cycle arrest in human Bel7402 cells assessed as accumulation of cells at G1 phase after 48 hrs by propidium iodide/RNase staining based flow cytometric analysis; type: functional
Bel-7402 [8] = assay: Induction of morphological changes in human Bel7402 cells assessed as chromatin shrinkage at 0.45 to 1.80 uM after 48 hrs by Hoechst 33258 staining-based fluorescent microscopic analysis; type: functional, cell-based
Method in brief: (§2)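 Bel-7402 cells cultured 24 h in 6-well plates at 37 °C, then exposed 48 h to 0, 0.45, 0.90 or 1.80 μM. Harvested by mild trypsinization and washed twice with PBS. Stained with Hoechst 33258 (2 mg/mL) for 15 min at room temperature in the dark, washed, and viewed by fluorescence microscopy.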

Bel-7402 [9] = assay: Induction of morphological changes in human Bel7402 cells assessed as nuclear fragmentation at 0.45 to 1.80 uM after 48 hrs by Hoechst 33258 staining-based fluorescent microscopic analysis; type: functional, cell-based; method in brief: as §2
Bel-7402 [10] = assay: Induction of apoptosis in human Bel7402 cells assessed as viable cells at 0.45 uM after 48 hrs by Annexin V-FITC/propidium iodide staining based flow cytometry (reference value: 97.22%); type: functional; details: Bel-7402, 48 h, read-out: Activity
Method in brief: (§3)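 Bel-7402 cells in 6-well plates treated with 0, 0.45, 0.90 or 1.80 μM, washed twice with PBS and resuspended in annexin V binding buffer. Stained with annexin V-FITC and PI for 15 min at room temperature in the dark, then analysed by flow cytometry. Methods state 24 h exposure; the figure legend states 48 h.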

Bel-7402 [11] = assay: Induction of apoptosis in human Bel7402 cells assessed as early apoptotic cells at 0.45 uM after 48 hrs by Annexin V-FITC/propidium iodide staining based flow cytometry (reference value: 2.09%); type: functional; method in brief: as §3
Bel-7402 [12] = assay: Induction of apoptosis in human Bel7402 cells assessed as necrotic cells at 0.45 uM after 48 hrs by Annexin V-FITC/propidium iodide staining based flow cytometry (reference value: 0.01%); type: functional; method in brief: as §3
Bel-7402 [13] = assay: Induction of apoptosis in human Bel7402 cells assessed as early apoptotic cells at 0.90 uM after 48 hrs by Annexin V-FITC/propidium iodide staining based flow cytometry (reference value: 2.09%); type: functional; method in brief: as §3
Bel-7402 [14] = assay: Induction of apoptosis in human Bel7402 cells assessed as late apoptotic cells at 0.90 uM after 48 hrs by Annexin V-FITC/propidium iodide staining based flow cytometry (reference value: 0.68%); type: functional; method in brief: as §3
Bel-7402 [15] = assay: Induction of apoptosis in human Bel7402 cells assessed as necrotic cells at 0.90 uM after 48 hrs by Annexin V-FITC/propidium iodide staining based flow cytometry (reference value: 0.01%); type: functional; method in brief: as §3
Bel-7402 [16] = assay: Induction of apoptosis in human Bel7402 cells assessed as late apoptotic cells at 1.80 uM after 48 hrs by Annexin V-FITC/propidium iodide staining based flow cytometry (reference value: 0.68%); type: functional; method in brief: as §3
Bel-7402 [17] = assay: Induction of apoptosis in human Bel7402 cells assessed as necrotic cells at 1.80 uM after 48 hrs by Annexin V-FITC/propidium iodide staining based flow cytometry (reference value: 0.01%); type: functional; method in brief: as §3
Bel-7402 [18] = assay: Induction of apoptosis in human Bel7402 cells after 48 hrs by Annexin V-FITC/propidium iodide staining based assay; type: functional, cell-based; method in brief: as §3
Bel-7402 [19] = assay: Induction of mitochondrial membrane potential loss in human Bel7402 cells assessed as cell population with intact mitochondrial membrane potential at 0.90 uM after 48 hrs by JC1 staining-based flow cytometry analysis (reference value: 98.67%); type: functional
Method in brief: (§4)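 Bel-7402 cells in 6-well plates exposed for 48 h to 0, 0.45, 0.90 or 1.80 μM, DMSO as vehicle. Washed with PBS and stained with JC-1 at room temperature in the dark. Cells with collapsed membrane potential counted by flow cytometry.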

Bel-7402 [20] = assay: Induction of mitochondrial membrane potential loss in human Bel7402 cells assessed as cell population with mitochondrial membrane potential collapse at 0.90 uM after 48 hrs by JC1 staining-based flow cytometry analysis (reference value: 1.28%); type: functional; method in brief: as §4
Bel-7402 [21] = assay: Induction of mitochondrial membrane potential depolarization in human Bel7402 cells after 48 hrs by JC1 staining-based flow cytometry analysis; type: functional, cell-based; method in brief: as §4
Bel-7402 [22] = assay: Induction of apoptosis in human Bel7402 cells assessed as increase in cytochrome C expression at 0.90 to 1.80 uM after 48 hrs by Western blot analysis; type: functional, cell-based
Bel-7402 [23] = assay: Induction of apoptosis in human Bel7402 cells assessed as increase in cleaved PARP expression at 0.45 to 1.80 uM after 48 hrs by Western blot analysis; type: functional, cell-based
Bel-7402 [24] = assay: Induction of apoptosis in human Bel7402 cells assessed as reduction in PARP expression at 0.45 to 1.80 uM after 48 hrs by Western blot analysis; type: functional, cell-based
Bel-7402 [25] = assay: Induction of apoptosis in human Bel7402 cells assessed as reduction in Bcl-2 expression at 0.90 to 1.80 uM after 48 hrs by Western blot analysis; type: functional, cell-based
[26] = Selectivity index, ratio of IC50 for human L02 cells to IC50 for human Bel7402 cells after 72 hrs by MTT assay; type: toxicity; details: L02 cells versus Bel7402 cells, read-out: Ratio IC50

C=C1C(=O)[C@@]23C(=O)OC[C@]4(C(=O)CCC(C)(C)[C@H]4C=O)[C@@H]2CC[C@@H]1[C@H]3OC(=O)CCCC(=O)Oc1ccc(-c2cc(=S)ss2)cc1
pIC50 (Bel-7402 [1]): 6.06 | pIC50 (SGC-7901): 5.36 | pIC50 (A549): 5.28 | pIC50 (L02): 4.68 | Activity (Bel-7402 [2]): 37.37% | Activity (Bel-7402 [3]): 22.21% | Activity (Bel-7402 [4]): 42.3% | Activity (Bel-7402 [5]): 49.56% | Activity (Bel-7402 [6]): 34.52% | Activity (Bel-7402 [7]): Dose-dependent effect | Activity (Bel-7402 [8]): Active | Activity (Bel-7402 [9]): Active | viability at 0.45 µM (Bel-7402 [10]): 82.2% | Activity (Bel-7402 [11]): 9.92% | Activity (Bel-7402 [12]): 0.11% | Activity (Bel-7402 [13]): 15.17% | Activity (Bel-7402 [14]): 12.3% | Activity (Bel-7402 [15]): 0.06% | Activity (Bel-7402 [16]): 36.64% | Activity (Bel-7402 [17]): 1.05% | Activity (Bel-7402 [18]): Dose-dependent effect | Activity (Bel-7402 [19]): 69.04% | Activity (Bel-7402 [20]): 30.96% | Activity (Bel-7402 [21]): Dose-dependent effect | Activity (Bel-7402 [22]): Active | Activity (Bel-7402 [23]): Active | Activity (Bel-7402 [24]): Active | Activity (Bel-7402 [25]): Active | selectivity ratio at 72 h [26]: 24
